Reference: article PMC3806897 (ACS chemical biology, 2013)
One block for each compound: values may come before it.

Legend:
[1] = target: T1, FAAH (Mus musculus, UniProt O08914); experiment: In vitro CC-ABPP of mouse brain proteomes; format: biochemical
T1 sequence (O08914 1-579): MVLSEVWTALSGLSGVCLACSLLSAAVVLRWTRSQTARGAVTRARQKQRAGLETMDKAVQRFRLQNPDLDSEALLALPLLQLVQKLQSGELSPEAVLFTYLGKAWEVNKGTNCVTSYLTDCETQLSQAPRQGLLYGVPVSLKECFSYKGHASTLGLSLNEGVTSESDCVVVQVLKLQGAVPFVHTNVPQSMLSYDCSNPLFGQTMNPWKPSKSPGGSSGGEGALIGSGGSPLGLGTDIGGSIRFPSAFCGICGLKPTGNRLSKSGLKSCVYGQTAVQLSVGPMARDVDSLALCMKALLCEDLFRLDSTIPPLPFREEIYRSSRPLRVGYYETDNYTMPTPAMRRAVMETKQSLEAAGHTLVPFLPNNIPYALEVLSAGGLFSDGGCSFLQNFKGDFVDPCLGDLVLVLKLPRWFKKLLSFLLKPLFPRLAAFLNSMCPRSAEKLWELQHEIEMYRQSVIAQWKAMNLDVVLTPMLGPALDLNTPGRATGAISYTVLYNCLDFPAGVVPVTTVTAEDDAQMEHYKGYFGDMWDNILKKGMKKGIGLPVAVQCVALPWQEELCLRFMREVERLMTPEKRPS
Outline: (§1)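 Brain membrane proteome from naïve mice (1.0 mg/mL) was treated with varying concentrations of alkyne carbamate probe for 30 min at 37 °C. A premixed click mixture was added immediately: CuSO4 (50 mM stock), TBTA (1.7 mM stock), freshly prepared TCEP (50 mM stock) and Rh-N3 (1.25 mM stock). Reactions ran 1 h at room temperature, were diluted with SDS loading buffer, and were read by SDS-PAGE in-gel fluorescence.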

[2] = target: T1, FAAH; experiment: In vivo competitive ABPP of brain proteomes from treated mice; settings: oral, 4 h
Outline: (§2)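 C57Bl/6J mice received test compound by oral gavage in PEG300 (1.0–40 mg•kg-1). At 4 h they were anesthetized with isoflurane, killed by cervical dislocation, and tissues were flash-frozen. Brain membrane proteomes were labeled with FP-Rh for 30 min at room temperature, quenched in reducing SDS loading buffer, separated on 10% SDS-PAGE and scanned for in-gel fluorescence.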

[3] = tested on: MAGL; experiment: as above; design: species or system mouse
Outline: as §2

[4] = target: T1, FAAH; experiment: In vitro competitive ABPP with FP-Rh in mouse brain proteome; format: biochemical; settings: 30 min, 37 °C
Outline: (§3)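 Mouse brain membrane proteome (1.0 mg/mL) was preincubated with DMSO or test compound (1–100,000 nM) for 30 min at 37 °C. FP-Rh (50 μM stock in DMSO) was added for another 30 min at room temperature, and reactions were quenched with SDS loading buffer. After SDS-PAGE, MAGL, ABHD6 and FAAH activities were quantified from in-gel fluorescent band intensities, from which IC50 values were calculated.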

[5] = tested on: carboxylesterases (CESs); experiment: In vivo CC-ABPP of liver proteomes; design: species or system mouse; settings: oral, 1-40 mg•kg^–1, 4 h
Outline: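 Mice received oral alkyne carbamate probe in PEG300 (1–40 mg•kg-1) for 4 h before livers were harvested and flash-frozen. Liver membrane proteome, with the soluble fraction removed, was diluted to 1.0 mg/mL. It was clicked to Rh-N3 with premixed CuSO4, TBTA and fresh TCEP for 1 h at room temperature, then diluted in SDS loading buffer and resolved by SDS-PAGE for in-gel fluorescence.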

[6] = tested on: other brain serine hydrolases; experiment: In vitro competitive ABPP with FP-Rh, off-target profile; format: biochemical, mouse
Outline: as §3

[7] = tested on: brain lipid levels (2-AG, AA, AEA); experiment: Brain lipid levels in treated mice; format: in vivo, mouse; settings: JW651-treated mice, p.o., 4 h
Outline: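 C57Bl/6J mice were dosed by oral gavage in PEG300 (1.0–40 mg•kg-1). After 4 h they were anesthetized with isoflurane and killed by cervical dislocation. Brains were harvested and flash-frozen in liquid N2. Lipids were measured by LC/MS against commercial standards.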

[8] = target: T2, ABHD6 (Mus musculus, UniProt Q8R2Y0); experiment: In vivo competitive ABPP of brain proteomes from treated mice; settings: 40 mg•kg^-1 p.o., 4 h
T2 sequence (Q8R2Y0 1-336): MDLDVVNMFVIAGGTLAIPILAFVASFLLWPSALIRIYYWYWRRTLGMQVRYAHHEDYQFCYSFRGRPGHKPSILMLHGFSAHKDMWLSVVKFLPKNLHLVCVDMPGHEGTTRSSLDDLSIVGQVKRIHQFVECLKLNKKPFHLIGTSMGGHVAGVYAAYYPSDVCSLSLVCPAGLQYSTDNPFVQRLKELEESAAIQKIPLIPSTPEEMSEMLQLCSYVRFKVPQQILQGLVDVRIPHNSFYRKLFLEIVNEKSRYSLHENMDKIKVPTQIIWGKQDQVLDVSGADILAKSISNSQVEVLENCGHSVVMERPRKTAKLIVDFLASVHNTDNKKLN
Outline: as §2

[9] = target: T2, ABHD6; experiment: In vitro competitive ABPP with FP-Rh in mouse brain proteome; format: biochemical; settings: for relative ABHD6 inhibitory potency: JW842 vs JW843, JW651 vs JW814, MJN110 vs all carbamates
Outline: as §3

[10] = target: T3, MAGL (Mus musculus, UniProt O35678); experiment: In vivo competitive ABPP of liver proteomes; settings: oral, 1-40 mg•kg^–1, 4 h
T3 sequence (O35678 1-303): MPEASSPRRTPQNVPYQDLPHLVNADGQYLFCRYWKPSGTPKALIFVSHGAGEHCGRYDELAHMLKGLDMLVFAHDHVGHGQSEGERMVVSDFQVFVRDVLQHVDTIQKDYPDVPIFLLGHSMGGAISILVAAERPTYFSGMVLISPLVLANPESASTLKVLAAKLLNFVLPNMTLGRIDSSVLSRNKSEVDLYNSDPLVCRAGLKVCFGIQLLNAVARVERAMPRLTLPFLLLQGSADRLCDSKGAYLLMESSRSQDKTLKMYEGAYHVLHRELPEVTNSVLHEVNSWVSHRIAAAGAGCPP
Outline: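 Mice were gavaged orally with test compound in PEG300 (1.0–40 mg•kg-1). After 4 h, animals were killed under isoflurane and livers flash-frozen. Liver membrane proteomes were labeled with FP-Rh for 30 min at room temperature, quenched with reducing SDS loading buffer, resolved on 10% SDS-PAGE and read by in-gel fluorescence scanning.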

[11] = tested on: mouse brain proteome; experiment: In vitro CC-ABPP, background proteome reactivity; format: biochemical
Outline: as §1

[12] = tested on: brain serine hydrolases; experiment: In vivo competitive ABPP of brain proteomes, off-target profile; design: species or system mouse; settings: oral, 1-40 mg•kg^–1, 4 h
Outline: as §2

[13] = tested on: mouse brain proteome; experiment: In vivo CC-ABPP of brain proteomes, off-target labeling; settings: entire tested dose range 1-40 mg•kg^–1 p.o.
[14] = tested on: MAGL; experiment: In vitro click chemistry; format: biochemical, mouse; settings: CC-ABPP with Rh-N3, 30 min, 37 °C
Outline: as §1

[15] = target: T3, MAGL; experiment: In vitro competitive ABPP with FP-Rh in mouse brain proteome; format: biochemical; settings: JW842 vs JW843, JW651 vs JW814; MJN110 vs all carbamates
Outline: as §3

cross-reactivity with FAAH [1]: some cross-reactivity
dose producing strong inhibition of FAAH in brain [2]: ≥ 10 mg•kg^–1
change in inhibitory activity against FAAH on exchange of chloro for alkyne [4]: slight increase
SMILES: C#Cc1ccc(C(c2ccc(Cl)cc2)N2CCN(C(=O)Oc3ccc([N+](=O)[O-])cc3)CC2)cc1 (stereo not shown) [JW842yne]
relative activity on MAGL in the brain in vivo ([3]; oral, 1-40 mg•kg^–1, 4 h, vs JW651yne and MJN110yne): less active
CES labeling in liver [5]: strongest CES labeling profile

inhibition of ABHD6 in brain [8]: partial inhibition
blockade of ABHD6 ([9]; at 10 μM): partial blockade
SMILES: O=C(OC(C(F)(F)F)C(F)(F)F)N1CCN(C(c2ccc(Cl)cc2)c2ccc(Cl)cc2)CC1 [JW651]
cross-reactivity with other brain serine hydrolases off-targets ([6]; up to 10 μM): did not exhibit cross-reactivity
detectable off-targets ([6]; up to 100 μM JW651, membrane fraction of mouse brain proteome): ABHD6 being the only detectable off-target
brain levels of N-arachidonoylethanolamide (AEA) [7]: unaffected
brain levels of arachidonic acid (AA) [7]: concomitant reductions
elevation of brain levels of 2-AG [7]: 10 fold
lowest dose giving near complete / complete inhibition of MAGL in brain ([3]; C57Bl/6J mice, oral gavage 1.0 to 40 mg•kg^-1, 4 h): 5 mg/kg

relative MAGL inhibitory potency [15]: much greater potency
relative ABHD6 inhibitory potency [9]: much greater potency
SMILES: O=C(Oc1ccc([N+](=O)[O-])cc1)N1CCN(C(c2ccc(Cl)cc2)c2ccc(Cl)cc2)CC1 [JW842]

Continued, compound first:

SMILES: C#Cc1ccc(C(c2ccc(Cl)cc2)N2CCN(C(=O)ON3C(=O)CCC3=O)CC2)cc1 (stereo not shown) [MJN110yne]
inactivation of MAGL in liver [10]: potent inactivation
probe concentration at which background proteome reactivity became apparent ([11]; CC-ABPP with Rh-N3, more dramatic at 100 μM): 10 µM
degree of background proteome reactivity ([11]; CC-ABPP, concentrations up to 100 μM): highest degree of background proteome reactivity
only detectable off-target activity in brain in vivo [12]: ABHD6
lowest dose substantially inhibiting MAGL in the brain ([3]; oral, 1-40 mg•kg^–1, 4 h): 5.0 mg•kg^–1
broader background proteome labeling in vivo [13]: did not reveal broader background proteome labeling
lowest probe concentration detecting MAGL reactivity [14]: 10 nM

SMILES: O=C(ON1C(=O)CCC1=O)N1CCN(C(c2ccc(Cl)cc2)c2ccc(Cl)cc2)CC1 [MJN110]
other off-targets observed ([6]; below 100 μM): LYPLA1/2 being the only other off-targets
relative MAGL inhibitory potency [15]: highest
relative ABHD6 inhibitory potency [9]: highest
